Laboratory results from ChEMBL document CHEMBL1138747, “Synthesis and structure--activity relationship in a class of indolebutylpiperazines as dual 5-HT(1A) receptor agonists and serotonin reuptake inhibitors” (J Med Chem, 2004).

Assays:
[1] = molecular target: Sodium-dependent serotonin transporter (Rattus norvegicus, UniProt P31652); experiment: Inhibition of [3H]5-HT re-uptake in rat synaptosomes; assay type: subcellular, Brain
D(2) dopamine receptor = D(2) dopamine receptor (Rattus norvegicus, UniProt P61169); experiment: Displacement of [3H]spiperone from dopamine D2 receptor of rat striatal membranes; assay type: cell membranes, Membrane
Sequence of D(2) dopamine receptor (P61169 whole entry): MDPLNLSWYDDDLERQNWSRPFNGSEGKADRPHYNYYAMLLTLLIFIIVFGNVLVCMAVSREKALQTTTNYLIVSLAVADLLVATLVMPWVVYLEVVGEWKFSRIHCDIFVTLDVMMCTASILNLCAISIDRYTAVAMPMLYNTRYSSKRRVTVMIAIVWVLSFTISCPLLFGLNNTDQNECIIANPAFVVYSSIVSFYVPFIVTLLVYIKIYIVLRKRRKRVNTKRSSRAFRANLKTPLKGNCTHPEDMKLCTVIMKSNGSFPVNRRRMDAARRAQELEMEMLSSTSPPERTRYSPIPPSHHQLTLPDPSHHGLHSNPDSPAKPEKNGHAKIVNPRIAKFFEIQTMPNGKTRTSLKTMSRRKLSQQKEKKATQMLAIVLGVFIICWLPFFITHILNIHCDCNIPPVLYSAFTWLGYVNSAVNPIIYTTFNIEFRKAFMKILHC
Procedure, shortened: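 IC50 from 5–10 compound concentrations, each in triplicate, taken as the concentration (nM) giving 50% inhibition of specific radioligand binding.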

[2] = molecular target: T1, 5-hydroxytryptamine receptor 1A (Rattus norvegicus, UniProt P19327); experiment: Inhibition of 8-OH DPAT binding to rat hydroxytryptamine 1A receptor
T1 sequence (P19327 whole entry): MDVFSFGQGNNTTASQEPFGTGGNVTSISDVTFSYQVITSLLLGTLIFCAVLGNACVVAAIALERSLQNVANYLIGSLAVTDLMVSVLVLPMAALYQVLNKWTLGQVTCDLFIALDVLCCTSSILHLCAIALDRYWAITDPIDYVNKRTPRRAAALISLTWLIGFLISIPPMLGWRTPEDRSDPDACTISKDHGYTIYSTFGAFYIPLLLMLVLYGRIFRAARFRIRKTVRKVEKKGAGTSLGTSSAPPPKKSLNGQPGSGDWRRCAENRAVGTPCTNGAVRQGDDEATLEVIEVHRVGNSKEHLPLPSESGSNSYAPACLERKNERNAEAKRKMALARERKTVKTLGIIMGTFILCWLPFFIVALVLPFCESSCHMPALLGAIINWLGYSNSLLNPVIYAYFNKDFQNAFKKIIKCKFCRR

Rattus norvegicus [3] = experiment: Dose required to inhibit ultrasonic vocalisation on peroral administered; assay type: functional; settings: po, read-out: ID50 (the source's name)
Procedure, shortened: (§1)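 Rat ultrasonic vocalization test. In a priming session, up to 10 grid-floor shocks were given (1.8 mA, 0.3 s, 20 s apart). Rats not vocalizing on three consecutive trials were excluded. Next day, rats were tested 2 h after dosing: five shocks, then vocalization duration recorded over 3 min. ID50 (dose for half-maximal inhibition) came from dose–response curves.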

Rattus norvegicus [4] = experiment: Dose required to inhibit ultrasonic vocalisation on subcutaneous administered; assay type: functional; settings: sc, read-out: ID50 (the source's name); procedure, shortened: as §1

Sequence of Sodium-dependent serotonin transporter (P31652 whole entry): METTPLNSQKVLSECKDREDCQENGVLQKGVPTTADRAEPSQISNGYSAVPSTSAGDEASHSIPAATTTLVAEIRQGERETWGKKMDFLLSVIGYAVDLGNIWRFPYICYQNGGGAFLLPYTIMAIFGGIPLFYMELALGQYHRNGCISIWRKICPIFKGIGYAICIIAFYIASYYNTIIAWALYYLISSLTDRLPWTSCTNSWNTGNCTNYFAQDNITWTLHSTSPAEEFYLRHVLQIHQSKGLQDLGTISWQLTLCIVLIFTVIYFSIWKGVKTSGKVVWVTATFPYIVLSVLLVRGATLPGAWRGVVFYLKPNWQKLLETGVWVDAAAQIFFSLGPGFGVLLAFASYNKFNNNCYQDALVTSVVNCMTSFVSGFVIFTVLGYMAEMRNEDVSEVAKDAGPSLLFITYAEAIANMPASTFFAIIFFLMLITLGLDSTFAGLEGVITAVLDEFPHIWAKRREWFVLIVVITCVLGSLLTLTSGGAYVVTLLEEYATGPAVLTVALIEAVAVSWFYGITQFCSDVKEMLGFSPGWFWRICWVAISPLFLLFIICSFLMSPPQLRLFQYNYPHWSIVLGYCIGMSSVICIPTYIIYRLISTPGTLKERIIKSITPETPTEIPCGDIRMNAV

Compound | IC50 [1] | IC50 (D(2) dopamine receptor) | IC50 [2] | ED50 (Rattus norvegicus [3]) | ED50 (Rattus norvegicus [4])
O=c1ccc2cc(N3CCN(CCCCc4c[nH]c5ccc(F)cc45)CC3)ccc2o1 | 0.9 nM | > 100 nM | 0.7 nM | – | –
N#Cc1ccc2[nH]cc(CCCCN3CCN(c4ccc(C#N)c(C#N)c4)CC3)c2c1 | 2 nM | – | 12 nM | – | –
N#Cc1ccc(N2CCN(CCCCc3c[nH]c4ccc(C#N)cc34)CC2)cc1 | 1.3 nM | 255 nM | 1.1 nM | 14 mg/kg | –
c1ccc2c(CCCCN3CCN(c4ccc5c(c4)OCCO5)CC3)c[nH]c2c1 | 10 nM | > 100 nM | 8 nM | – | –
O=C(O)c1ccc2[nH]cc(CCCCN3CCN(c4ccc5c(c4)OCCO5)CC3)c2c1 | – | > 100 nM | 4 nM | – | –
COc1ccc2[nH]cc(CCCCN3CCN(c4ccc5c(c4)OCCO5)CC3)c2c1 | 100 nM | – | – | – | –
N#Cc1ccc2[nH]cc(CCCCN3CCN(c4ccc5c(c4)OCCO5)CC3)c2c1 | 0.4 nM | 5.6 nM | 1 nM | – | –
COc1ccc(N2CCN(CCCCc3c[nH]c4ccc(C#N)cc34)CC2)cc1 | 0.5 nM | 46 nM | 1 nM | – | –
Fc1ccc2[nH]cc(CCCCN3CCN(c4ccc5c(c4)OCCO5)CC3)c2c1 | 1 nM | 130 nM | 5 nM | – | –
Fc1ccc2[nH]cc(CCCCN3CCN(c4ccc5c(c4)OCO5)CC3)c2c1 | 1 nM | < 100 nM | 4 nM | – | –
COc1ccc(Cl)cc1N1CCN(CCCCc2c[nH]c3ccc(C#N)cc23)CC1 | 6.8 nM | – | 30 nM | – | –
N#Cc1ccc2[nH]cc(CCCCN3CCN(c4cccc5nsnc45)CC3)c2c1 | 1.5 nM | 1.4 nM | 1 nM | – | –
COc1cc(N2CCN(CCCCc3c[nH]c4ccc(C#N)cc34)CC2)ccc1C#N | 3.4 nM | – | 14 nM | – | –
COc1ccccc1N1CCN(CCCCc2c[nH]c3ccc(C#N)cc23)CC1 | 3 nM | 0.7 nM | 1 nM | – | –
NC(=O)c1cc2cc(N3CCN(CCCCc4c[nH]c5ccc(F)cc45)CC3)ccc2o1 | 0.3 nM | > 100 nM | 3 nM | – | –
COc1cccc(N2CCN(CCCCc3c[nH]c4ccc(C#N)cc34)CC2)c1C#N | 3.9 nM | 1.4 nM | 5.6 nM | – | –
N#Cc1ccc2[nH]cc(CCCCN3CCN(c4cc(F)c(C#N)c(F)c4)CC3)c2c1 | 5.4 nM | – | 36 nM | – | –
O/N=C/c1ccc2[nH]cc(CCCCN3CCN(c4ccc5c(c4)OCCO5)CC3)c2c1 | 5 nM | 9.4 nM | 0.4 nM | – | –
O=Cc1ccc2[nH]cc(CCCCN3CCN(c4ccc5c(c4)OCCO5)CC3)c2c1 | 1 nM | < 100 nM | 0.7 nM | – | –
N#Cc1ccc2[nH]cc(CCCCN3CCN(c4c(C#N)cccc4C#N)CC3)c2c1 | 2 nM | < 100 nM | 40 nM | – | –
COC(=O)c1ccc2[nH]cc(CCCCN3CCN(c4ccc5c(c4)OCCO5)CC3)c2c1 | 50 nM | < 100 nM | 0.6 nM | – | –
Oc1ccc2[nH]cc(CCCCN3CCN(c4ccc5c(c4)OCCO5)CC3)c2c1 | 0.5 nM | 77 nM | 0.2 nM | – | –
N#Cc1ccc(N2CCN(CCCCc3c[nH]c4ccc(F)cc34)CC2)cc1 | 2 nM | > 100 nM | 40 nM | – | –
CCOCCOCCOc1cccc(N2CCN(CCCCc3c[nH]c4ccc(C#N)cc34)CC2)c1C#N | 3.2 nM | 28 nM | 2 nM | – | –
N#Cc1cc2cc(N3CCN(CCCCc4c[nH]c5ccc(F)cc45)CC3)ccc2o1 | 3 nM | > 100 nM | 5 nM | – | –
N#Cc1ccc2[nH]cc(CCCCN3CCN(c4ccccc4)CC3)c2c1 | 1 nM | 3.8 nM | 400 nM | – | –
Clc1ccc2[nH]cc(CCCCN3CCN(c4ccc5c(c4)OCCO5)CC3)c2c1 | 20 nM | > 100 nM | 40 nM | – | –
COc1cc(C#N)ccc1N1CCN(CCCCc2c[nH]c3ccc(C#N)cc23)CC1 | 4.1 nM | 6 nM | 8 nM | – | –
NC(=O)c1ccc2[nH]cc(CCCCN3CCN(c4ccc5c(c4)OCCO5)CC3)c2c1 | 60 nM | – | – | – | –

The next lines start with results.

IC50 [1] | IC50 (D(2) dopamine receptor) | IC50 [2] | Compound | ED50 (Rattus norvegicus [3]) | ED50 (Rattus norvegicus [4])
0.7 nM | 740 nM | 0.1 nM | N#Cc1ccc2[nH]cc(CCCCN3CCN(c4ccc5oc(=O)ccc5c4)CC3)c2c1 | 4 mg/kg | 0.5 mg/kg
1 nM | > 630 nM | 0.4 nM | N#Cc1ccc2[nH]cc(CCCCN3CCN(c4ccc5oc(C#N)cc5c4)CC3)c2c1 | – | –
0.5 nM | 35 nM | 6 nM | N#Cc1ccc2[nH]cc(CCCCN3CCN(c4ccc(O)cc4)CC3)c2c1 | – | –
2.4 nM | 5.7 nM | 1.6 nM | N#Cc1ccc2[nH]cc(CCCCN3CCN(c4ccc5[nH]ccc5c4)CC3)c2c1 | – | –
8.5 nM | 6.6 nM | 1.4 nM | N#Cc1ccc2[nH]cc(CCCCN3CCN(c4cccc5oc(C(N)=O)cc45)CC3)c2c1 | – | –
3.1 nM | 31 nM | 2 nM | N#Cc1ccc2[nH]cc(CCCCN3CCN(c4ccc5nsnc5c4)CC3)c2c1 | – | 3 mg/kg
2.6 nM | 39 nM | 1.9 nM | N#Cc1ccc2[nH]cc(CCCCN3CCN(c4cccc5cc(C(N)=O)oc45)CC3)c2c1 | – | –
3.1 nM | 1400 nM | 3.2 nM | N#Cc1ccc2[nH]cc(CCCCN3CCN(c4ccc5c(c4)CC(C(N)=O)O5)CC3)c2c1 (centres undefined) | – | –
0.8 nM | 43 nM | 400 nM | N#Cc1ccc2[nH]cc(CCCCN3CCN(c4ccc(O)c(C#N)c4)CC3)c2c1 | – | –
0.9 nM | < 42 nM | 5 nM | N#Cc1ccc2[nH]cc(CCCCN3CCN(c4ccc5c(c4)CCCO5)CC3)c2c1 | – | –
0.3 nM | – | 3.1 nM | N#Cc1ccc2[nH]cc(CCCCN3CCN(c4ccc5sc(C(N)=O)cc5c4)CC3)c2c1 | – | –
2 nM | 140 nM | 14 nM | N#Cc1ccc2[nH]cc(CCCCN3CCN(c4ccc5[nH]c(C(N)=O)cc5c4)CC3)c2c1 | – | –
1 nM | 4.2 nM | – | N#Cc1ccc2[nH]cc(CCCCN3CCN(c4ccc(F)cc4)CC3)c2c1 | 7 mg/kg | 3 mg/kg
3.9 nM | 8 nM | 8.7 nM | N#Cc1ccc2[nH]cc(CCCCN3CCN(c4ccc5occc5c4)CC3)c2c1 | – | –
0.3 nM | 40 nM | 60 nM | COc1ccc(N2CCN(CCCCc3c[nH]c4ccc(C#N)cc34)CC2)cc1OC | – | –
0.6 nM | > 270 nM | 118 nM | N#Cc1ccc2[nH]cc(CCCCN3CCN(c4ccc(C(N)=O)cc4)CC3)c2c1 | – | –
16 nM | 47 nM | 6.4 nM | N#Cc1ccc2[nH]cc(CCCCN3CCN(c4ccccc4C(N)=O)CC3)c2c1 | – | –
5.5 nM | 220 nM | 3.3 nM | N#Cc1ccc2[nH]cc(CCCCN3CCN(c4ccc5occc5c4C(N)=O)CC3)c2c1 | – | –
1 nM | 13 nM | 4 nM | N#Cc1ccc2[nH]cc(CCCCN3CCN(c4ccc5c(c4)CCO5)CC3)c2c1 | – | –
